One block for each compound: values may come before it. Activity calls are given as the source filed them. The rule behind the calls is not given here.
How the values were obtained:
[1] = system: MIA PaCa-2; assay: Induction of apoptosis in human MIA PaCa-2 cells assessed as increase in caspase 3/7 activation at 10 uM incubated for 24 hrs by Caspase-Glo assay; format: functional, cell-based
Summary of the method: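 MiaPaCa2 cells (2.5 × 10⁴/well) attached overnight, then treated 24 h at 0.1% final DMSO. alamarBlue added at 21 h for 3 h and fluorescence read at 560/590. Caspase-Glo luminescence read 2 h later. Luminescence ×100/fluorescence normalized to DMSO average, n = 3.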

[2] = biological target: T1, Inhibitor of nuclear factor kappa-B kinase subunit beta (Homo sapiens, UniProt O14920); assay: Inhibition of TNFalpha-induced IKKbeta mediated NF-kappaB activation in human Pancreatic cancer cells by luciferase reporter gene assay; parameters: species or system Pancreatic cancer cell
T1 sequence (O14920 whole entry): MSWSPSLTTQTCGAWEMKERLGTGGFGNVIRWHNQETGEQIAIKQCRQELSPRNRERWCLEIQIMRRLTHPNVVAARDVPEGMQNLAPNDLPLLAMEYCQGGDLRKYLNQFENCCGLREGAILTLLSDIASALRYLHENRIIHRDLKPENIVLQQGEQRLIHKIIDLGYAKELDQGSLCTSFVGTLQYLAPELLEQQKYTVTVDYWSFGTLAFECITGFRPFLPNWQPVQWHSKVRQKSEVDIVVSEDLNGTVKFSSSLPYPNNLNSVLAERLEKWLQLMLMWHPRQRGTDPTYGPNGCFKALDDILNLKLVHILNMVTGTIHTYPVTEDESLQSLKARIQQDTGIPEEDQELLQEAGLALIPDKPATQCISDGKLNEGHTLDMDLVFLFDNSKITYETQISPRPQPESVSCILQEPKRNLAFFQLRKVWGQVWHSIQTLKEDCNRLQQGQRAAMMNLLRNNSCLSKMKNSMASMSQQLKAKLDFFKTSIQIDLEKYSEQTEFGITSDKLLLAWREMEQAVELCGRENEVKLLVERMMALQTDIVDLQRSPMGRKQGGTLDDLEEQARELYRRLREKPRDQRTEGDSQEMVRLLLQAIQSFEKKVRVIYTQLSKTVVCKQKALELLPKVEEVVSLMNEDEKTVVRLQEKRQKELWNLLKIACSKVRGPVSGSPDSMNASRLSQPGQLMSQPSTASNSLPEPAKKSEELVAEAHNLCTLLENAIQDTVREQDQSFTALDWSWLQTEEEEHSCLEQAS

[3] = Half life in CD1 mouse at 20 mg/kg, po measured up to 24 hrs measured by LC/MS-MS analysis; format: ADME, organism-based; conditions: in vivo
Summary of the method: (§1)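 Oral 20 mg/kg given in DMSO:PEG400:H2O 1:4:5. Mice killed at 0.083, 0.25, 0.5, 1, 2, 4, 8 and 24 h and plasma analysed by LC/MS/MS with a carbamazepine internal standard. Parameters derived by non-compartmental analysis.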

[4] = Tmax in CD1 mouse at 20 mg/kg, po measured up to 24 hrs measured by LC/MS-MS analysis; format: ADME, organism-based; conditions: in vivo; summary of the method: as §1
[5] = Cmax in CD1 mouse at 20 mg/kg, po measured up to 24 hrs measured by LC/MS-MS analysis; format: ADME, organism-based; parameters: route oral, dose 20 mg/kg, time <=24; conditions: in vivo; summary of the method: as §1
[6] = AUClast in CD1 mouse at 20 mg/kg, po measured up to 24 hrs measured by LC/MS-MS analysis; format: ADME, organism-based; parameters: route oral, dose 20 mg/kg, time <=24; conditions: in vivo; summary of the method: as §1
[7] = AUC (0 to infinity) in CD1 mouse at 20 mg/kg, po measured up to 24 hrs measured by LC/MS-MS analysis; format: ADME, organism-based; parameters: route oral, dose 20 mg/kg, time <=24; conditions: in vivo; summary of the method: as §1
[8] = MRT (0 to infinity) in CD1 mouse at 20 mg/kg, po measured up to 24 hrs measured by LC/MS-MS analysis; format: ADME, organism-based; conditions: in vivo; summary of the method: as §1
[9] = Oral bioavailability in CD1 mouse at 20 mg/kg measured up to 24 hrs measured by LC/MS-MS analysis; format: ADME, organism-based; conditions: in vivo
Summary of the method: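 %F taken from oral (20 mg/kg, DMSO:PEG400:H2O 1:4:5) and intravenous (10 mg/kg, DMSO:PEG400:H2O 1:5:4) AUC0-∞. Plasma sampled from 0.083 to 24 h and quantified by LC/MS/MS with a carbamazepine internal standard. Non-compartmental analysis.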

[10] = system: MIA PaCa-2; assay: Antitumor activity against human MIA PaCa-2 cells xenografted in Foxn1nu athymic nude mouse assessed as reduction in tumor volume at 15 mg/kg, ip administered every 3 days for 4 weeks by digital caliper method relative to control; format: functional; parameters: scale not given: the % may be the effect or the level left
Summary of the method: (§2)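 MiaPaCa2 cells (2.5 × 10⁶, mixed 2:1 with Matrigel) implanted subcutaneously in left flank; randomised 20 days later (n = 6/group). Gemcitabine 15 mg/kg i.p. every 72 h against vehicle (100 µl daily orally). Tumour volume measured every 3 days by caliper as 1/2 × length × width² (mm³); mice sacrificed after 27th treatment day and tumours weighed; unpaired Student's t-test.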

[11] = system: MIA PaCa-2; assay: Antitumor activity against human MIA PaCa-2 cells xenografted in Foxn1nu athymic nude mouse assessed as reduction in tumor weight at 15 mg/kg, ip administered every 3 days for 4 weeks […]; format: functional; parameters: scale not given: the % may be the effect or the level left; summary of the method: as §2

IC50 [2]: 8.4 µM | half-life [3]: 120 min | Tmax [4]: 2.5 h | Cmax [5]: 300 ng/mL | AUC(0-t) at 24 h [6]: 1630 ng·h/mL | AUC(0-inf) [7]: 1860 ng·h/mL | MRT inf [8]: 5.2 h | bioavailability [9]: 3.1%
SMILES: O=C(Nc1ccc(Br)cc1)Nc1ccc2nc(-c3ccco3)c(-c3ccco3)nc2c1
Activity [1]: inactive

SMILES: Cn1cc(-c2cnc3ccc(NC(=O)Nc4ccc(F)c(OC(F)(F)F)c4)cc3n2)cn1
Activity [1]: inactive

SMILES: Nc1ccn([C@@H]2O[C@H](CO)[C@@H](O)C2(F)F)c(=O)n1 [GEMCITABINE]
Activity [10]: 45% | Activity [11]: 45%

SMILES: Cn1cc(-c2cnc3ccc(NC(=O)Nc4ccc(F)c(Cl)c4)cc3n2)cn1
Activity [1]: inactive
